Screening data deposited in PubChem by Broad Institute.
DENV2 CPE: inhibitors of DENV2 cytopathic effect, primary screen, cell-based, plate reader, single concentration; 350,000 compounds, 1.7% hits; DENV2-infected cells, cytopathic effect rescue; AID 651640, 2012; CPE inhibition, % at 9.99 µM; in the data active means CPE inhibition above about 20%, passing the limit was not always enough; inconclusive means no clear call, values can overlap the other calls; tested in BHK-21 cells
rRNA inh HTS: reduced GFP signal of wild-type E. coli, primary screen, bacterial rRNA inhibitor project, GFP/RFP fluorescence, OD600, single point; E. coli WT GFP vs humanized-ribosome RFP mutants, 24 h; hits give low values; DMSO median 0, no signal -100; GFP signal change (wild-type ribosome), % (concentration not given with the values); 350,000 compounds, 1.6% hits;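 active means significant combined selectivity score with lowered wild-type GFP, culture density cut under 30%, mutant RFP and density less affected; inactive means any of these conditions unmet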
miR-122 sensor: miR-122 Renilla sensor signal increase in Huh7, primary screen, miR-122 inhibitor project, cell-based, single point, plate reader; Huh7 miR-122 Renilla luciferase sensor, 48 h; neutral wells = 0, positive control = 100; activation (reporter increase), % at 12.5 µM; 340,000 compounds, 0.3% hits;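 active means mean replicate activation score at least 90 and every replicate individually at or above 90; inconclusive means only one of the two criteria met; inactive means neither criterion met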;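 further: higher luciferase means less miR-122 activity so hits act as miR-122 inhibitors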
Cneo AK release: Cryptococcus neoformans cell lysis inducers, primary screen, AK release luminescence, single concentration; C. neoformans lysis, adenylate kinase release luminescence, 4 h; normalised: neutral wells 0, clomiphene wells 100; lysis activity, % at 15 µM; 360,000 compounds, 0.2% hits;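 active means mean lysis activity across replicates of at least 80%, whatever share of replicates individually reach that level; inactive means mean lysis activity below 80%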
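Test system: log-phase Cryptococcus neoformans yeast cells. Input: 5 × 10^6 yeast cells/mL. Medium: fresh YPD growth medium. Doses: single dose. Incubation: static 4 h at 37 °C with compound, 1 h detection. Measured by: luminescent adenylate kinase detection reagent. Read-out: signal increase indicating cell lysis. Benchmarks: Clomiphene.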
E-sel inducer: E-selectin induction in HUVECs, primary screen, imaging, HUVEC, immunofluorescence imaging, single point | P16581 | normalized: neutral wells 0, TNF-alpha wells 100 | activation, % at 7.58 µM | 260,000 compounds, 0.37% hits | AID 686992, 2013;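 active means mean E-selectin-positive cell signal at least 10% of the positive control, reached in at least 60% of replicates, without over 20% cell loss; inconclusive means no rule given, readout overlaps actives, possibly toxicity-flagged; inactive means the rest, including those meeting only one limit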
Target sequence (P16581 whole entry, looked up): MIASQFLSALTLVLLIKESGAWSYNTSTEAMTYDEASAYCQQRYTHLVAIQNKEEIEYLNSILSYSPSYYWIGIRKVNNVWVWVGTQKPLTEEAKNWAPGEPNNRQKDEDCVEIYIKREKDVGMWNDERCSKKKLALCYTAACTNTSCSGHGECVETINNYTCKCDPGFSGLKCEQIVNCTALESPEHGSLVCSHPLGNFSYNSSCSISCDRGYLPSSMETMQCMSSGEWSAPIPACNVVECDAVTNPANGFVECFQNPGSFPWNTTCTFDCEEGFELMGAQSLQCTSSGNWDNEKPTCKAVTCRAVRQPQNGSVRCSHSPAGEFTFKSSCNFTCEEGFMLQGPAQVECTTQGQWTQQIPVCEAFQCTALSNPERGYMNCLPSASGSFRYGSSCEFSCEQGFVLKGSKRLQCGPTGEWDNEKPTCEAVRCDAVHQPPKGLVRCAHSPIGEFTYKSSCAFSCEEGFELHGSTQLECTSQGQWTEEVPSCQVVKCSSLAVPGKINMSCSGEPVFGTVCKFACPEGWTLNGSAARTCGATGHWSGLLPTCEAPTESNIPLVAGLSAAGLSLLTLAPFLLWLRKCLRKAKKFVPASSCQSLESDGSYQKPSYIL
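Material: HUVEC primary endothelial cells; Amount: 3,000 cells per well; Dosing: single concentration; Medium: EGM-2 growth medium on 0.1% gelatin-coated wells; Read-out basis: percent E-selectin-positive cells; Signal: immunofluorescence imaging; Control set: TNF-alpha, DMSO.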
Of the large screens only hits and unclear results are named; the others gave an inactive call; ! = not active in a repeat. A selection: hits, their analogues and other compounds. The true share with any hit is near 3.1%.

O=C(Nc1cc(S(=O)(=O)N2CCOCC2)ccc1Cl)C(=O)c1c(-c2ccccc2)cc2ccccn12	miR-122 sensor 154.9 (no result: DENV2 CPE, rRNA inh HTS, E-sel inducer)
COc1ccccc1-c1ccc2n(c1=O)C[C@H]1[C@H](CO)[C@@H](C(=O)N[C@H](C)c3ccccc3)[C@@H]2N1C	DENV2 CPE 74
Cc1ccccc1C(=O)Nc1ccc(C(=O)N/N=C/c2ccncc2)cc1	rRNA inh HTS -29 (no result: miR-122 sensor, Cneo AK release, E-sel inducer)
C[C@@H]1CCCCO[C@@H](CN(C)S(=O)(=O)c2cn(C)cn2)[C@H](C)CN([C@@H](C)CO)C(=O)c2cc(NS(=O)(=O)c3ccccc3)ccc2O1	none
O=C(O)c1ccc2c(c1)N(Cc1ccc(F)cc1)C(=O)c1ccccc1S2	rRNA inh HTS -20 (no result: E-sel inducer)
CCOC(=O)C1CCN(C(=O)COC(=O)c2ccc([N+](=O)[O-])o2)CC1	DENV2 CPE 76.3 (no result: E-sel inducer)
CNC(=O)C[C@@H]1CC[C@H]2[C@H](COc3ccc(NC(=O)Cc4cccs4)cc3C(=O)N2C)O1	none
Cc1cc(O)cc(O)c1-c1onc(C(F)(F)F)c1-c1cscn1	none (no result: DENV2 CPE, rRNA inh HTS, E-sel inducer)
CC(=O)N(C)C[C@H]1Oc2ccc(NC(=O)NC(C)C)cc2CC(=O)N(C)C[C@H]1C	none (no result: DENV2 CPE, miR-122 sensor, Cneo AK release, E-sel inducer)
C[C@@H]1CN([C@H](C)CO)C(=O)c2cc(NC(=O)Nc3ccc(F)cc3)ccc2O[C@@H]1CN(C)S(=O)(=O)c1cccs1	none
CCCCn1c(N)c(N(CCC(C)C)C(=O)c2cc(-c3ccco3)nc3ccccc23)c(=O)[nH]c1=O	none
COc1ccc(NC(=O)Nc2ccc3c(c2)CC(=O)N([C@H](C)CO)C[C@@H](C)[C@H](CN(C)S(=O)(=O)c2cn(C)cn2)O3)cc1	DENV2 CPE 75 (no result: E-sel inducer)
COc1cccc(-c2ccc(C3[C@H]4CNC[C@@H]3N4S(=O)(=O)c3cn(C)cn3)cc2)c1 (stereo partly drawn)	none (no result: miR-122 sensor, Cneo AK release)
CCCOc1ccc(/C(O)=C2/C(=O)C(=O)N(CCCn3ccnc3)C2c2ccc(C)o2)cc1 (stereo not drawn)	rRNA inh HTS -18.4 (no result: miR-122 sensor, Cneo AK release)
Cc1[nH]n(-c2ccccc2)c(=O)c1N=Nc1cccc(C(=O)O)c1	rRNA inh HTS -27 (no result: E-sel inducer)
C[C@@H]1CN([C@H](C)CO)C(=O)c2cc(NC(=O)CCC(F)(F)F)ccc2O[C@H]1CN(C)C	none (no result: E-sel inducer)
Cc1noc(C)c1NC(=O)N(C)C[C@@H]1OCCCC[C@H](C)Oc2ccc(NS(=O)(=O)c3cccs3)cc2C(=O)N([C@@H](C)CO)C[C@H]1C	DENV2 CPE 22
COC(=O)C(Cc1c[nH]c2ccccc12)NC(C)=O (stereo not drawn)	none (no result: DENV2 CPE, rRNA inh HTS, E-sel inducer)
COc1ccc(C)cc1NC(=O)C(c1ccccc1)N1CCN(CC(=O)N2CCOCC2)CC1 (stereo not drawn)	DENV2 CPE 28
CCOc1ccc(-c2onc(C(F)(F)F)c2-c2cscn2)c(O)c1	rRNA inh HTS -43 (no result: E-sel inducer)
COCC(=O)N1CC2(C1)[C@@H](c1ccccc1)[C@@H](CO)N2C(=O)c1ccccc1	DENV2 CPE 27 (no result: miR-122 sensor, Cneo AK release)
C[C@H](CO)N1C[C@H](C)[C@H](CN(C)S(=O)(=O)c2cccc(C#N)c2)OCc2ccccc2-c2ccccc2C1=O	none (no result: miR-122 sensor)
COc1cccc(CNC(=O)c2cccnc2Sc2ccc(C)cc2C)c1	rRNA inh HTS -31 (no result: E-sel inducer)
O=C(N[C@@H]1CC[C@@H](CCNS(=O)(=O)Cc2ccccc2)O[C@H]1CO)c1cnccn1	none
CC(O)CNCCCOc1ccc(Cl)cc1C(C)(C)C (stereo not drawn)	rRNA inh HTS -41 (no result: miR-122 sensor, Cneo AK release)
Cc1nc2ccc(NC(=O)NC(=O)c3c(Cl)cccc3Cl)cc2o1	E-sel inducer 64 (no result: miR-122 sensor, Cneo AK release)
Cc1noc(C)c1NC(=O)N(C)C[C@H]1OCCCC[C@@H](C)Oc2ccc(NS(=O)(=O)c3ccccc3)cc2C(=O)N([C@H](C)CO)C[C@H]1C	DENV2 CPE 70
c1cncc(CNc2ncnc3sccc23)c1	none (no result: miR-122 sensor, Cneo AK release)
O=C(COC(=O)C12CC3CC(CC(Br)(C3)C1)C2)Nc1c(F)cccc1F	rRNA inh HTS -27 (no result: miR-122 sensor, E-sel inducer)
CN1CCN(C(=O)C[C@@H]2C=C[C@@H](NC(=O)Nc3ccccc3F)[C@@H](CO)O2)CC1	DENV2 CPE inconclusive (no result: miR-122 sensor)
C[C@@H]1CN([C@@H](C)CO)C(=O)Cc2cc(NC(=O)Nc3ccc4c(c3)OCO4)ccc2O[C@H]1CN(C)Cc1ccccc1	none
COc1ccc(OCc2cc(C(=O)N[C@H]3CCCCNC3=O)no2)c(Cl)c1	none (no result: miR-122 sensor, E-sel inducer)
O=C(C[C@@H]1C=C[C@H](NC(=O)C2CC2)[C@H](CO)O1)Nc1nccs1	none (no result: miR-122 sensor)
COc1ccc(C2=Nc3ccccc3N(C(=O)c3ccncc3)C2C(=O)NC(C)C)cc1 (stereo not drawn)	DENV2 CPE 59 (no result: miR-122 sensor, Cneo AK release)
Cc1noc(C)c1NC(=O)Nc1ccc2c(c1)C(=O)N([C@H](C)CO)C[C@H](C)[C@H](CN(C)C(=O)c1ccccc1)OCCCC[C@H](C)O2	DENV2 CPE 39
CC(=O)N(C)C[C@H]1Oc2ncc(C#CC(C)(C)O)cc2C(=O)N([C@@H](C)CO)C[C@@H]1C	DENV2 CPE 30
COc1ccc(CC(=O)NC(=S)Nc2cccc(C)c2)cc1	none (no result: miR-122 sensor, Cneo AK release, E-sel inducer)
CCCOc1ccc(/C(O)=C2/C(=O)C(=O)N(CCCn3ccnc3)C2c2ccco2)cc1 (stereo not drawn)	none (no result: DENV2 CPE, rRNA inh HTS, E-sel inducer)
CCC[C@@H]1CCCO[C@@](C(=O)NCc2ccccn2)(C(F)(F)F)C1	DENV2 CPE 69 (no result: miR-122 sensor)
CCn1cc(CCC(=O)NC(C)c2ccccc2)c2ccccc21 (stereo not drawn)	none
Nc1nc(NCc2ccco2)nc(N2CCN(Cc3ccccc3)CC2)c1[N+](=O)[O-]	rRNA inh HTS -24
CCCC#Cc1cnc2c(c1)C(=O)N([C@H](C)CO)C[C@@H](C)[C@@H](CN(C)C(=O)C1CCCCC1)O2	none (no result: DENV2 CPE, Cneo AK release)
COC(=O)[C@@]1(C)[C@H]2C(=O)N(Cc3ccccc3)C(=O)[C@H]2[C@H]2CN=C(SCc3ccc(Cl)cc3)N21	rRNA inh HTS -21.1 (no result: E-sel inducer)
Nc1nc(SCC(=O)N2CCN(c3ccc(F)cc3)CC2)n[nH]1	DENV2 CPE 40.0
OC[C@@H]1[C@@H](c2ccc(-c3ccc(F)cc3)cc2)[C@@H]2CN(Cc3ccccn3)CCCCN12	DENV2 CPE 63.2
COc1ccc(OC)c(C(=O)COC(=O)c2ccc([N+](=O)[O-])o2)c1	rRNA inh HTS -19.6 (no result: miR-122 sensor)
CCS(=O)(=O)N1Cc2ccccc2CC1C(=O)NCC12CC3CC(CC(C3)C1)C2 (stereo not drawn)	miR-122 sensor 256 (no result: DENV2 CPE, rRNA inh HTS, E-sel inducer)
CCC(=O)N1[C@@H]2c3ccc(C4=CCCCC4)c(=O)n3C[C@H]1[C@H](CO)[C@H]2C(=O)N[C@H](C)c1ccccc1	DENV2 CPE 93
COc1ccc(-c2cc(-c3ccc(Cl)cc3)c(C#N)c(SCC(=O)O)n2)cc1	DENV2 CPE 61 (no result: E-sel inducer)
